Data set [1] in a line: Antagonist activity at AMPA receptor in E18 rat cerebral cortical neurons assessed as inhibition of AMPA-induced intracellular Ca2+ response by fura-2 AM dye based fluorimetry. It counts as functional, cell-based.
For data set [2], the system named is Mus musculus. The data set can be described thus: Anticonvulsant activity in po dosed ddY mouse AMPA-induced seizure model. It counts as functional. As to conditions: read-out: MED. A digest of the protocol: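 Male 5-week-old ddY mice given compound orally as a 0.5% MC suspension 1 h before challenge. Clonic seizures induced by intracerebroventricular AMPA infusion at 2 nmol/5 μL/min; latency to clonic seizure recorded. MED taken as lowest dose giving statistically significant prolongation of latency.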

A short description of data set [3]: Plasma clearance in Sprague-Dawley rat at 1 mg/kg, iv. It counts as ADME, organism-based. Details: dose 1 mg/kg, route intravenous. Put shortly:
(§1)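 Fasted male Sprague-Dawley rats, single 1 mg/kg dose iv or po, n = 3 per route. Blood drawn at set time points; plasma deproteinized with methanol/60% perchloric solution (500:1 v/v) and assayed by HPLC with fluorescence. Parameters from mean plasma concentrations of three animals by model-independent analysis; F = AUC(0-inf) oral/iv ratio.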

The nature of data set [4]: Volume of distribution at steady state in Sprague-Dawley rat at 1 mg/kg, iv. Details: dose 1 mg/kg, route intravenous. In kind it is ADME, organism-based. As to conditions: in vivo, read-out: Vdss. Put shortly:
as §1

Data set [5] in a line: Half life in Sprague-Dawley rat at 1 mg/kg, iv. It counts as ADME, organism-based. Details: dose 1 mg/kg, route intravenous. As to conditions: in vivo. Put shortly:
as §1

The test system of the next data set is Nucleic Acid. The data set can be described thus: Ratio of drug level in CSF to fraction unbound in plasma in ddY mouse at 0.5 mg/kg, ip after 20 mins. It counts as ADME, organism-based, Rattus norvegicus. Details: dose 0.5 mg/kg, route intraperitoneal. As to conditions: in vivo. A digest of the protocol:
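Male ddY mice were dosed ip. CSF was taken by cisternal puncture and processed like plasma: deproteinized with methanol/60% perchloric solution (500:1 v/v), then analysed by HPLC with fluorescence detection. The ratio is CSF concentration over unbound plasma concentration. Each value is the mean of two or three animals.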

Data set [6] is described as follows: Oral bioavailability in Sprague-Dawley rat at 1 mg/kg. It counts as ADME, organism-based. Particulars: in vivo. Put shortly:
as §1

Data set [7] can be described thus: Half life in healthy human. In kind it is ADME, organism-based. Particulars: in vivo.
Data set [8] relates to Rattus norvegicus. The data set can be described thus: AUC in Sprague-Dawley rat at 1 mg/kg, po. In kind it is ADME, organism-based, Plasma. Also noted: dose 1 mg/kg, route oral. Particulars: in vivo. A digest of the protocol:
as §1

Data set [9] in a line: Ratio of drug level in brain to plasma in Sprague-Dawley rat at 10 mg/kg, po after 30 mins. Particulars: brain and plasma, read-out: BPR. In kind it is ADME, organism-based. Also noted: dose 10 mg/kg, route oral. A digest of the protocol: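 Male Sprague–Dawley rats were dosed orally. Brain was homogenized in two volumes of water. Brain homogenate and plasma were deproteinized with methanol/60% perchloric solution (500:1 v/v) and quantified by HPLC with fluorescence detection. The ratio is brain over plasma concentration, each value the mean of two or three animals.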

The test system of data set [10] is Mus musculus. The data set can be described thus: Anticonvulsant activity in ddY mouse MES-induced seizure model 0.75 to 2.12 mg/kg, po after 1hr. It counts as functional. As to conditions: dose mg/kg 0.75-2.12.
A short description of data set [11]: Ratio of drug level in brain to plasma in ddY mouse at 3 mg/kg, po after 60 mins. In kind it is ADME, organism-based. Details: dose 3 mg/kg, route oral. As to conditions: brain and plasma, read-out: BPR. Put shortly:
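Male ddY mice dosed orally at 3 mg/kg; brain and plasma taken at 60 min. Brain homogenized in two volumes of water, then processed like plasma (methanol/perchloric deproteinization, HPLC with fluorescence). Ratio is the mean of two or three animals.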

Data set [12] relates to Mus musculus. The data set can be described thus: Anticonvulsant activity in ICR mouse pentylenetetrazole-induced seizure model at 0.75 to 3 mg/kg, po after 30 mins. It counts as functional. Particulars: 0.5 h, dose mg/kg 0.75-3.
Data set [13] deals with Rattus norvegicus. The data set can be described thus: AUC in Sprague-Dawley rat at 1 mg/kg, iv. Particulars: in vivo. It counts as ADME, organism-based, Plasma. Also noted: dose 1 mg/kg, route intravenous. Put shortly: as §1
Data set [14] has as its system Mus musculus. The data set can be described thus: Anticonvulsant activity in DBA/2J mouse audinogenic seizure model at 0.3 to 3 mg/kg, po after 1 hr. It counts as functional. As to conditions: dose mg/kg 0.3-3.
Data set [15] can be described thus: Cmax in Sprague-Dawley rat at 1 mg/kg, po. It counts as ADME, organism-based. Also noted: dose 1 mg/kg, route oral. As to conditions: in vivo. Put shortly:
as §1

Data set [16] can be described thus: Tmax in Sprague-Dawley rat at 1 mg/kg, po. It counts as ADME, organism-based. Also noted: dose 1 mg/kg, route oral. As to conditions: in vivo. Put shortly:
as §1

Experimental findings from ChEMBL document CHEMBL2203113, “Discovery of 2-(2-oxo-1-phenyl-5-pyridin-2-yl-1,2-dihydropyridin-3-yl)benzonitrile (perampanel): a novel, noncompetitive α-amino-3-hydroxy-5-methyl-4-isoxazolepropanoic acid (AMPA) receptor antagonist” (J Med Chem, 2012) are described below.

What is called IC50 is the concentration at which inhibition is half-maximal. The clearance is the rate of elimination divided by the concentration. For orientation: half-life means the time needed for the level to fall by half in the phase considered. Read a low half-life as rapid decline. The bioavailability is the share of a dose that reaches the circulation, judged against a reference dose that is usually intravenous. The term ED50 denotes the midpoint of the dose-response relation. As usually defined, the Cmax is the maximum level reached in the sampled fluid or tissue. For orientation: Tmax means the time at which the peak concentration occurs.

Structures are written as SMILES. A value given as a limit tells only on which side of the number the result lay.

Consider `O=c1c(-c2ccsc2)cc(-c2ccccn2)cn1-c1cccnc1`, for which the IC50 in data set [1] amounted to 780 nM.

For the compound `O=c1c(-c2ccccc2Cl)cc(-c2ccccn2)cn1-c1cccnc1`, the IC50 in data set [1] was 400 nM. For the same compound, in the data set with Mus musculus [2], the minimal effective dose was 25 mg/kg.

Consider `N#Cc1sccc1-c1cc(-c2ccccn2)cn(-c2cccnc2)c1=O`, for which the IC50 in [1] was found to be 180 nM. Moreover, the minimal effective dose in the data set with Mus musculus [2] worked out at 25 mg/kg.

As for `O=c1c(-c2ccccc2C(F)(F)F)cc(-c2ccccn2)cn1-c1cccnc1`, the IC50 in data set [1] turned out to be 2100 nM.

As to `O=c1c(-c2cccnc2F)cc(-c2ccccn2)cn1-c1cccnc1`, the half-maximal inhibitory concentration (IC50) in data set [1] is 1450 nM. The minimal effective dose with Mus musculus [2] was found to be 10 mg/kg.

Consider `N#Cc1ccccc1-c1cc(-c2cccnc2)cn(-c2ccccc2)c1=O`, for which, in data set [1], the IC50 turned out to be 4020 nM.

Take `N#Cc1ccccc1-c1cc(-c2ccncc2)cn(-c2ccccc2)c1=O`: the IC50 in [1] was 5530 nM.

For the compound `N#Cc1ccccc1-c1cc(-c2ccccc2)cn(-c2ccccc2)c1=O`, the IC50 in data set [1] turned out to be 330 nM. In addition, in the data set on Mus musculus [2], the minimal effective dose was 25 mg/kg.

With `N#Cc1ccccc1-c1cc(-c2ccccc2F)cn(-c2ccccc2)c1=O`, the 50% inhibitory concentration (IC50) in [1] amounted to 200 nM.

On to `N#Cc1ccccc1-c1cc(-c2cccs2)cn(-c2ccccc2)c1=O`, for which, in [1], the IC50 was 100 nM.

As to `N#Cc1ccccc1-c1cc(-c2ccccc2C#N)c(=O)n(-c2ccccc2)c1`, the IC50 in data set [1] was determined as 8430 nM.

For the compound `COc1ccccc1-c1cc(-c2ccccc2C#N)c(=O)n(-c2ccccc2)c1`, the half-inhibitory concentration (IC50) in data set [1] was determined as 740 nM.

With `N#Cc1ccccc1-c1cc(-c2ccsc2)cn(-c2ccccc2)c1=O`, the IC50 in [1] is 140 nM.

As to `COc1cccc(-n2cc(-c3ccccn3)cc(-c3ccccc3C#N)c2=O)c1`, the IC50 in data set [1] came to 250 nM.

Turning to `COc1ccccc1-n1cc(-c2ccccn2)cc(-c2ccccc2C#N)c1=O`, the IC50 in data set [1] was 150 nM.

On to `COc1ccc(-n2cc(-c3ccccn3)cc(-c3ccccc3C#N)c2=O)cc1`, for which the IC50 in data set [1] was determined as 440 nM.

With `N#Cc1ccccc1-c1cc(-c2ccccn2)cn(-c2ccc(F)nc2)c1=O`, the IC50 in data set [1] amounted to 500 nM.

As to `N#Cc1ccccc1-c1cc(-c2ccccn2)cn(-c2ccccc2C#N)c1=O`, in data set [1], the IC50 is > 15000 nM.

Turning to `N#Cc1ccc(-n2cc(-c3ccccn3)cc(-c3ccccc3C#N)c2=O)cc1`, the IC50 in data set [1] amounted to 520 nM.

Consider `COc1ccc(-n2cc(-c3ccccn3)cc(-c3ccccc3C#N)c2=O)cn1`, for which the IC50 in data set [1] is 620 nM.

`O=C1COC(c2ccccc2)=NN1c1ccccc1`: in [1], the IC50 was 9170 nM.

For `O=C1COC(c2ccccc2)=NN1Cc1ccccc1`, the IC50 in data set [1] is 33700 nM.

Regarding `O=C1COC(c2ccccc2)=NN1C1CCCCC1`, in data set [1], the IC50 is > 150000 nM.

With `O=C1COC(C2CCCCC2)=NN1c1ccccc1`, the IC50 in data set [1] is > 150000 nM.

In the case of `CCCC1=NN(c2ccccc2)C(=O)CO1`, in data set [1], the IC50 is > 150000 nM.

With `O=C1COC(Cc2ccccc2)=NN1c1ccccc1`, in data set [1], the IC50 is > 150000 nM.

Turning to `O=C1CCC(c2ccccc2)=NN1c1ccccc1`, in [1], the IC50 is 28100 nM.

`O=c1ccc(-c2ccccc2)cn1-c1ccccc1`: the IC50 in data set [1] stood at 69500 nM.

With `O=c1[nH]cc(-c2ccccc2)cc1-c1ccccc1`, in data set [1], the IC50 came to 57700 nM.

In the case of `O=c1c(-c2ccccc2)cc(-c2ccccc2)cn1-c1ccccc1`, the IC50 in [1] was 1080 nM.

Consider `O=c1c(-c2ccccc2)cc(-c2ccccn2)cn1-c1ccccc1`, for which the IC50 in [1] is 320 nM.

Consider `O=c1c(-c2ccccc2)cc(-c2ccccn2)cn1-c1cccnc1`, for which, in data set [1], the IC50 stood at 440 nM.

For `N#Cc1cccc(-c2cc(-c3ccccn3)cn(-c3ccccc3)c2=O)c1`, in [1], the IC50 amounted to 7260 nM.

For `N#Cc1ccc(-c2cc(-c3ccccn3)cn(-c3ccccc3)c2=O)cc1`, in data set [1], the IC50 is 28700 nM.

`O=c1c(-c2ccccc2F)cc(-c2ccccn2)cn1-c1ccccc1`: in data set [1], the IC50 was determined as 200 nM.

On to `O=c1c(-c2ccccc2Cl)cc(-c2ccccn2)cn1-c1ccccc1`, for which the IC50 in data set [1] is 100 nM.

As to `Cc1ccccc1-c1cc(-c2ccccn2)cn(-c2ccccc2)c1=O`, in data set [1], the IC50 came out at 400 nM.

For the compound `COc1ccccc1-c1cc(-c2ccccn2)cn(-c2ccccc2)c1=O`, in data set [1], the IC50 came to 1420 nM.

With `O=c1c(-c2cccnc2F)cc(-c2ccccn2)cn1-c1ccccc1`, the IC50 in data set [1] worked out at 370 nM. The minimal effective dose with Mus musculus [2] was 5 mg/kg.

Turning to `O=c1c(-c2cccnc2Cl)cc(-c2ccccn2)cn1-c1ccccc1`, in data set [1], the IC50 was determined as 680 nM.

For the compound `N#Cc1ncccc1-c1cc(-c2ccccn2)cn(-c2ccccc2)c1=O`, the IC50 in [1] was determined as 200 nM. The minimal effective dose with Mus musculus [2] was found to be 5 mg/kg.

Take `N#Cc1ccccc1-c1cc(-c2ccccn2)cn(-c2cccnc2)c1=O`: the IC50 in data set [1] was 210 nM. For the same compound, the minimal effective dose in the data set with Mus musculus [2] is 10 mg/kg.

Consider `N#Cc1ccccc1-c1cc(-c2ccccn2)cn(-c2ccccc2)c1=O` [PERAMPANEL], for which, in data set [3], the clearance was 30.3 mL/min/kg. Besides, the Vd in [4] was 4.56 L/kg. Besides, the half-life in data set [5] was 2.37 h; in data set [7], 70 h. Further, the Ratio in the data set with Nucleic Acid came out at 1.14. In data set [6], the bioavailability stood at 64.3%. In [1], the IC50 is 60 nM. For the same compound, the results for the AUC in the data set with Rattus norvegicus [8] and in the data set with Rattus norvegicus [13] were 0.36 µg/mL/h and 0.56 µg/mL/h, respectively. The Kp at 0.5 h in [9] turned out to be 1.14. Also, the ED50 was determined as 1.6 mg/kg in the data set with Mus musculus [10], 0.94 mg/kg in the data set with Mus musculus [12] and 0.47 mg/kg in the data set with Mus musculus [14]. In addition, the Kp at 1 h in data set [11] worked out at 1.06. In the data set on Mus musculus [2], the minimal effective dose was 2 mg/kg. The peak level in data set [15] (Cmax) was 170 ng/mL. Besides, the Tmax in [16] turned out to be 0.5 h.
